Columns and labels:
mice [1] = test: Respiratory rate, CLAMS; type: in vivo, mouse
mice [2] = test: Locomotor effect, CLAMS; type: in vivo, mouse
C57BL/6J mice [3] = conditions: mouse, in vivo
C57BL/6J mice [4] = conditions: sc; cited from earlier work
MOR = conditions: cited from earlier work
hMOR (Gi-1) = hMOR (Gi-1) (Homo sapiens, UniProt P35372); test: cell-based; conditions: for Emax: read-out: Gi-1 Emax
hMOR (GoA and GoB) = hMOR (GoA and GoB) (Homo sapiens, UniProt P35372); test: cell-based; conditions: read-out: Emax at GoA and GoB
hMOR (Gz) = hMOR (Gz) (Homo sapiens, UniProt P35372); test: cell-based; conditions: read-out: Emax at Gz
hMOR (β-arrestin2) = hMOR (β-arrestin2) (Homo sapiens, UniProt P35372); test: cell-based; conditions: for Emax: read-out: β-arrestin2 recruitment Emax (BRET)
hMOR (β-arrestin1) = hMOR (β-arrestin1) (Homo sapiens, UniProt P35372); type: cell-based
DOR = test: BRET Gi-1 activation assay at DOR; type: cell-based
Summary of the method: (§1)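 Cells were plated in 6-well dishes (700,000–800,000 cells/well) or 10 cm dishes and transfected 2–4 h later with receptor:Gα-RLuc8:Gβ:Gγ-GFP2 at 1:1:1:1. The next day they were replated on poly-D-lysine 96-well plates (30,000–50,000 cells/well). One day later, in HBSS + 20 mM HEPES pH 7.4 with coelenterazine 400a, cells equilibrated 5 min, then drug 5 min. BRET2 ratio was GFP2 (510 nm)/RLuc8 (395 nm), sixth of six serial reads.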

KOR = test: BRET Gi-1 activation assay at KOR; type: cell-based
Summary of the method: as §1

hMOR = hMOR (Homo sapiens, UniProt P35372); test: cell-based
murine MOR = murine MOR (Mus musculus, UniProt P42866); test: BRET-based Nb33 recruitment assay, mMOR; type: cell-based; conditions: for Nb33 recruitment efficacy at murine MOR: HEK293-T cells, compared to DAMGO
[5] = tested on: GABAA receptor-mediated IPSCs in VTA neurons; test: Whole cell electrophysiology, evoked IPSCs in VTA neurons of acute brain slices; type: cell-based, rat; conditions: 10 μM; compared to 5 μM DAMGO and 10 μM morphine
[6] = tested on: MOR KO, KOR KO and DOR KO mice; test: 55 °C tail withdrawal antinociception in opioid receptor knock-out mice; type: in vivo, mouse; conditions: 10 mg/kg, sc, relative to WT
hMOR (human MOR) = hMOR (human MOR) (Homo sapiens, UniProt P35372); test: biochemical; type: binding
[7] = 45 mg/kg, sc (15-fold antinociceptive ED50)

hMOR (β-arrestin2), sequence (P35372 whole entry): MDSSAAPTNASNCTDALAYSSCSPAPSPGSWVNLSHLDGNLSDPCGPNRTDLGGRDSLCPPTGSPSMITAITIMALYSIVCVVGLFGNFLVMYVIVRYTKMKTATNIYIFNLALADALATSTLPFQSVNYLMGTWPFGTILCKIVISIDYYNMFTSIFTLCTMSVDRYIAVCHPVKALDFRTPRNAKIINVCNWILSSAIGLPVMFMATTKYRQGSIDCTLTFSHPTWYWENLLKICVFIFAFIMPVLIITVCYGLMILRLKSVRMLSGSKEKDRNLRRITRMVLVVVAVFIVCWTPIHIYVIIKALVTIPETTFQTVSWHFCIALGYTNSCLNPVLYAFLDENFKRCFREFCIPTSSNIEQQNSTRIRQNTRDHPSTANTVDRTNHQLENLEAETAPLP
hMOR (Gz), sequence (P35372 whole entry): as above
hMOR (GoA and GoB), sequence (P35372 whole entry): as above
hMOR (β-arrestin1), sequence (P35372 whole entry): as above
hMOR (Gi-1), sequence (P35372 whole entry): as above
murine MOR, sequence (P42866 whole entry): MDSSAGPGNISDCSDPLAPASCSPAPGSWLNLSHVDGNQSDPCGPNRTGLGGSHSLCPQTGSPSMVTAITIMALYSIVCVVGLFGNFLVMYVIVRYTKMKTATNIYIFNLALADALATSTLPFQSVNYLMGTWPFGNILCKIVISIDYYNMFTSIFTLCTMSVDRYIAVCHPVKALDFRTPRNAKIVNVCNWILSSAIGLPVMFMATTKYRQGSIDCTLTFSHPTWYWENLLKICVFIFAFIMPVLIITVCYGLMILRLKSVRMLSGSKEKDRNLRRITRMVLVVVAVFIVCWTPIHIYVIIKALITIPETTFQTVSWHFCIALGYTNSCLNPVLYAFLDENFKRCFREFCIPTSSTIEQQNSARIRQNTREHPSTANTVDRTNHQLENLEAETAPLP
hMOR (human MOR), sequence (P35372 whole entry): as the sequence (P35372 whole entry) above
hMOR, sequence (P35372 whole entry): as above

| SMILES | place conditioning (CPP/CPA) (C57BL/6J mice [3]) | Nb33 recruitment efficacy (literature) (MOR) | Emax (hMOR (Gi-1)) | Emax (hMOR (GoA and GoB)) | Emax (hMOR (Gz)) | β-arrestin2 recruitment (BRET), words (hMOR (β-arrestin2)) | Emax (hMOR (β-arrestin2)) | β-arrestin1 recruitment (BRET), words (hMOR (β-arrestin1)) | mean inhibition of evoked IPSCs [5] | Ki (hMOR (human MOR)) | Nb33 recruitment efficacy at murine MOR (murine MOR) | further results |
| --- | --- | --- | --- | --- | --- | --- | --- | --- | --- | --- | --- | --- |
| CN1CC[C@]23c4c5ccc(O)c4O[C@H]2[C@@H](O)C=C[C@H]3[C@H]1C5 [morphine, reference compound] | showed CPP |  |  |  |  |  |  |  |  |  |  | respiratory effects (breath rate) (mice [1]; 30 mg/kg, sc): significant respiratory depression for 60 min; locomotor effect (mice [2]; 10 and 30 mg/kg, sc (5-fold and 15-fold ED50)): hyperlocomotion effects; antinociception ED50 (95% CI), literature (C57BL/6J mice [4]): 2.48 (1.57–3.87) mg/kg |
| COc1ccsc1CNCC[C@@]1(c2ccccn2)CCOC2(CCCC2)C1 [TRV130] |  | 42% |  |  |  |  |  |  |  |  |  |  |
| CC[C@@H]1CN2CC[C@@]3(O)C(=Nc4cccc(-c5ccoc5)c43)[C@@H]2C[C@@H]1/C(=C\OC)C(=O)OC [Compound 6 (SC13), Methyl(E)-2-((2S,3S,7aS,12bS)-3-ethyl-8-(furan-3-yl)-7a-hydroxy-1,2,3,4,6,7,7a,12b-octahydroindolo[2,3-a]quinolizin-2-yl)-3-methoxyacrylate] | no signs of CPP or CPA |  | 60 to 70% | 63 to 75% | 79 to 86% | not measurable | < 10% | failed to show recruitment | smaller |  |  | EC50 (hMOR (Gi-1)): 0.145 µM; fold lower potency at DOR versus MOR, Gi-1 activation (DOR): ~ 100 fold; fold lower potency at KOR versus MOR, Gi-1 activation (KOR): ~ 100 fold; EC50 (hMOR): 0.73 µM; EC50 (murine MOR): 0.012 µM; antinociception in MOR KO mice [6]: significantly reduced; antinociception in KOR KO mice ([6]; p = 0.058): remained intact; antinociception in DOR KO mice ([6]; p = 0.13): remained intact; respiratory effects (breath rate) (mice [1]; [7]): no statistically significant respiratory effects; locomotor effect (mice [2]; [7]): no hyperlocomotion |
| C[C@@H](Cc1ccsc1)NC(=O)NC[C@H](Cc1ccc(O)cc1)N(C)C [PZM21] |  | 38% |  |  |  |  |  |  |  |  |  |  |
| CC[C@@H]1CN2CC[C@@]3(O)C(=Nc4cccc(C)c43)[C@@H]2C[C@@H]1/C(=C\OC)C(=O)OC [Compound 5, Methyl(E)-2-((2S,3S,7aS,12bS)-3-ethyl-7a-hydroxy-8-methyl-1,2,3,4,6,7,7a,12b-octahydroindolo[2,3-a]quinolizin-2-yl)-3-methoxyacrylate] |  |  | 60 to 70% | 63 to 75% | 79 to 86% | not measurable | < 10% | failed to show recruitment | smaller | 0.015 to 0.017 µM | 15–18% |  |
| CC[C@@H]1CN2CC[C@@]3(O)C(=Nc4cccc(-c5ccccc5)c43)[C@@H]2C[C@@H]1/C(=C\OC)C(=O)OC [Compound 4, Methyl(E)-2-((2S,3S,7aS,12bS)-3-ethyl-7a-hydroxy-8-phenyl-1,2,3,4,6,7,7a,12b-octahydroindolo[2,3-a]quinolizin-2-yl)-3-methoxyacrylate] |  |  | 60 to 70% | 63 to 75% | 79 to 86% | not measurable | < 10% | failed to show recruitment | smaller | 0.015 to 0.017 µM | 15–18% |  |

Source: publication PMC8530377 (Journal of medicinal chemistry, 2021)
